Experimental data reported in the array DNA melting data of Ke et al. (doi:10.1101/2024.01.08.574731).

Tests used:
[1] = melting temperature; fluorescence melt of hairpins on a sequencing array, two-state fit, raised by 9.35 °C to match UV melts; conditions: sodium 0.088 M
How it was run: (§1)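 To match UV melts, fitted temperatures were raised by 9.35 °C. These fits were bootstrapped two-state models that gave melting temperature and folding enthalpy, combined by inverse variance over four replicates. The input was normalised Cy3 fluorescence of library hairpins with annealed Cy3 and quencher oligos on a sequenced MiSeq flow cell, imaged in 50 mM Na-HEPES pH 8.0, 25 mM NaCl in 2.5 °C steps up to 60 °C.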

[2] = folding enthalpy; higher = less favourable; fluorescence melt of hairpins on a sequencing array, two-state fit; conditions: sodium 0.088 M
How it was run: as §1

GTTCACCCGAAAGGGAAC (((..(((....))))))
Tm [1]: 37.2 °C | folding enthalpy [2]: -14.3 kcal/mol

GTTCACCGAAAGGTTAAC (((.(((....))).)))
Tm [1]: 42.3 °C | folding enthalpy [2]: -26.4 kcal/mol

GTTCACGAAAGTGACAAC ((((((....)))..)))
Tm [1]: 35.3 °C | folding enthalpy [2]: -10.1 kcal/mol

GTTCACGAAAGTGAGAAC ((((((....)))..)))
Tm [1]: 37.5 °C | folding enthalpy [2]: -11.2 kcal/mol

GTTCACGAAAGTGTAAAC ((((((....)))..)))
Tm [1]: 28.2 °C | folding enthalpy [2]: -12.3 kcal/mol

GTTCACGAAAGTGTTAAC ((((((....)))..)))
Tm [1]: 28 °C | folding enthalpy [2]: -12.2 kcal/mol

GTTCAGAAATGAAC (((((....)))))
Tm [1]: 41.8 °C | folding enthalpy [2]: -21.2 kcal/mol

GTTCAGCGAAAGCTAAAC (((.(((....))).)))
Tm [1]: 37.8 °C | folding enthalpy [2]: -21.6 kcal/mol

GTTCAGCGAAAGCTCAAC (((.(((....))).)))
Tm [1]: 33.2 °C | folding enthalpy [2]: -15.4 kcal/mol

GTTCAGGGAAACCTGGAC ((.((((....)))).))
Tm [1]: 48.9 °C | folding enthalpy [2]: -29.6 kcal/mol

GTTCATCGAAAGATAAC (((.(((....))))))
Tm [1]: 32.3 °C | folding enthalpy [2]: -12.4 kcal/mol

GTTCCCACGAAAGTGAAC (((..(((....))))))
Tm [1]: 25.7 °C | folding enthalpy [2]: -10 kcal/mol

GTTCCCCGAAAGGGCAAC (((.(((....))).)))
Tm [1]: 35.2 °C | folding enthalpy [2]: -14.5 kcal/mol

GTTCCCGAAAGGGCAAAC ((((((....)))..)))
Tm [1]: 28.9 °C | folding enthalpy [2]: -9.62 kcal/mol

GTTCCCGAAAGGGTAAAC ((((((....)))..)))
Tm [1]: 28.8 °C | folding enthalpy [2]: -11.5 kcal/mol

GTTCCCGAAAGGGTAAC ((((((....))).)))
Tm [1]: 40.9 °C | folding enthalpy [2]: -17.6 kcal/mol

GTTCCGCGAAAGCGAAC (((.(((....))))))
Tm [1]: 50.8 °C | folding enthalpy [2]: -14.7 kcal/mol

GTTCCTCGAAAGAGTAAC (((.(((....))).)))
Tm [1]: 34.1 °C | folding enthalpy [2]: -27.6 kcal/mol

GTTCCTGGAAACAGGAAC (((((((....)))))))
Tm [1]: 63.5 °C | folding enthalpy [2]: -40.9 kcal/mol

GTTCGACGAAAGTCCAAC (((.(((....))).)))
Tm [1]: 34.5 °C | folding enthalpy [2]: -19.8 kcal/mol

GTTCGCACGAAAGTGAAC (((..(((....))))))
Tm [1]: 39 °C | folding enthalpy [2]: -16.3 kcal/mol

GTTCGCCGAAAGGCAAAC (((.(((....))).)))
Tm [1]: 46.9 °C | folding enthalpy [2]: -18.1 kcal/mol

GTTCGCGAAAGCGAAAAC ((((((....)))..)))
Tm [1]: 47.4 °C | folding enthalpy [2]: -9.22 kcal/mol

GTTCGCGAAAGCGATAAC ((((((....)))..)))
Tm [1]: 32.7 °C | folding enthalpy [2]: -8.04 kcal/mol

GTTCGCGAAAGCGCGAAC ((((((....)))..)))
Tm [1]: 65 °C | folding enthalpy [2]: -27.4 kcal/mol

GTTCGCGAAAGCGGGAAC ((((((....)))..)))
Tm [1]: 40.7 °C | folding enthalpy [2]: -11.8 kcal/mol

GTTCGCGGAAACGTGAAC ((((.((....)).))))
Tm [1]: 56.8 °C | folding enthalpy [2]: -37.7 kcal/mol

GTTCGCGGAAACGTGGAC ((.(.((....)).).))
Tm [1]: 44.8 °C | folding enthalpy [2]: -26.9 kcal/mol

GTTCGGGGAAACCCGGAC ((.((((....)))).))
Tm [1]: 54.9 °C | folding enthalpy [2]: -42.2 kcal/mol

GTTCGTGGAAACACAAAC (((.(((....))).)))
Tm [1]: 34 °C | folding enthalpy [2]: -22.1 kcal/mol

GTTCTAGAAATAGAAC ((((((....))))))
Tm [1]: 41.1 °C | folding enthalpy [2]: -28.4 kcal/mol

GTTCTAGGAAACCAGAAC (((((.(....).)))))
Tm [1]: 35.6 °C | folding enthalpy [2]: -26.6 kcal/mol

GTTCTCGAAAGAGAAAAC ((((((....)))..)))
Tm [1]: 32.6 °C | folding enthalpy [2]: -14 kcal/mol

GTTCTCGAAAGAGACAAC ((((((....)))..)))
Tm [1]: 30.6 °C | folding enthalpy [2]: -11.6 kcal/mol

GTTCTCGAAAGAGTAAAC ((((((....)))..)))
Tm [1]: 27.9 °C | folding enthalpy [2]: -12.5 kcal/mol

GTTCTCGGAAACGAGGAC ((.((((....)))).))
Tm [1]: 52 °C | folding enthalpy [2]: -28.7 kcal/mol

GTTCTGACGAAAGTCAAC (((..(((....))))))
Tm [1]: 25.2 °C | folding enthalpy [2]: -8.85 kcal/mol

GTTCTGCGAAAGCAAAC (((.(((....))))))
Tm [1]: 36.9 °C | folding enthalpy [2]: -13.5 kcal/mol

GTTCTGGAAACAGAAC ((((((....))))))
Tm [1]: 53.4 °C | folding enthalpy [2]: -37.2 kcal/mol

GTTCTGGGAAACTAGGAC ((.((.(....).)).))
Tm [1]: 28.8 °C | folding enthalpy [2]: -9.14 kcal/mol

GTTCTGTCGAAAGACAAC (((..(((....))))))
Tm [1]: 23.8 °C | folding enthalpy [2]: -9.57 kcal/mol

GTTCTTCGAAAGAACAAC (((.(((....))).)))
Tm [1]: 32 °C | folding enthalpy [2]: -14.9 kcal/mol

GTTCTTGGAAACAAGAAC (((((((....)))))))
Tm [1]: 55.5 °C | folding enthalpy [2]: -41.7 kcal/mol

GTTGAAGAAATTCAAC ((((((....))))))
Tm [1]: 45.8 °C | folding enthalpy [2]: -27.1 kcal/mol

GTTGAAGGAAACCTCAAC (((((.(....).)))))
Tm [1]: 36 °C | folding enthalpy [2]: -31 kcal/mol

GTTGACCCGAAAGGGAAC (((..(((....))))))
Tm [1]: 37.8 °C | folding enthalpy [2]: -14.3 kcal/mol

GTTGACCGAAAGGTAAAC (((.(((....))).)))
Tm [1]: 48.7 °C | folding enthalpy [2]: -30.7 kcal/mol

GTTGACCGAAAGGTTAAC (((.(((....))).)))
Tm [1]: 53.1 °C | folding enthalpy [2]: -33.7 kcal/mol

GTTGACGAAAGTCCAAAC ((((((....)))..)))
Tm [1]: 24.3 °C | folding enthalpy [2]: -9.18 kcal/mol

GTTGAGCGAAAGCTGAAC (((.(((....))).)))
Tm [1]: 46.2 °C | folding enthalpy [2]: -23.9 kcal/mol

GTTGAGCGAAAGCTTAAC (((.(((....))).)))
Tm [1]: 52.4 °C | folding enthalpy [2]: -26.4 kcal/mol

GTTGAGGAAACTCAAC ((((((....))))))
Tm [1]: 53.4 °C | folding enthalpy [2]: -32.2 kcal/mol

GTTGAGGCGAAAGCCAAC (((..(((....))))))
Tm [1]: 40.7 °C | folding enthalpy [2]: -14.6 kcal/mol

GTTGAGGGAAACCTCGAC ((.((((....)))).))
Tm [1]: 49.8 °C | folding enthalpy [2]: -29.5 kcal/mol

GTTGATACGAAAGTAAAC (((..(((....))))))
Tm [1]: 25.8 °C | folding enthalpy [2]: -8.92 kcal/mol

GTTGATCGAAAGATAAAC (((.(((....))).)))
Tm [1]: 40 °C | folding enthalpy [2]: -25.1 kcal/mol

GTTGATGGAAACATTGAC ((..(((....)))..))
Tm [1]: 29.5 °C | folding enthalpy [2]: -13.7 kcal/mol

GTTGATGGAAACGTCAAC (((((.(....).)))))
Tm [1]: 47.1 °C | folding enthalpy [2]: -42.9 kcal/mol

GTTGCAGGAAACTGTAGC (.(.(((....))).).)
Tm [1]: 32.6 °C | folding enthalpy [2]: -19.9 kcal/mol

GTTGCCCCGAAAGGGAAC (((..(((....))))))
Tm [1]: 39.2 °C | folding enthalpy [2]: -14.2 kcal/mol

GTTGCCCGAAAGGGAAC (((.(((....))))))
Tm [1]: 47.6 °C | folding enthalpy [2]: -15.6 kcal/mol

GTTGCCCGAAAGGGGAAC (((.(((....))).)))
Tm [1]: 62.1 °C | folding enthalpy [2]: -34.2 kcal/mol

GTTGCCCGAAAGGGTAAC (((.(((....))).)))
Tm [1]: 60.9 °C | folding enthalpy [2]: -31.6 kcal/mol

GTTGCCGAAAGGCGAAC ((((((....))).)))
Tm [1]: 50.3 °C | folding enthalpy [2]: -13.8 kcal/mol

GTTGCCGGAAACGGTGAC ((..(((....)))..))
Tm [1]: 47.8 °C | folding enthalpy [2]: -22.8 kcal/mol

GTTGCGGGAAACCGTAGC (.(.(((....))).).)
Tm [1]: 36.1 °C | folding enthalpy [2]: -24.5 kcal/mol

GTTGCGGGAAACTGCGAC ((.((.(....).)).))
Tm [1]: 38 °C | folding enthalpy [2]: -11 kcal/mol

GTTGCTGGAAACAACAAC ((((.((....)).))))
Tm [1]: 38.8 °C | folding enthalpy [2]: -29.2 kcal/mol

GTTGCTGGAAACAGCAAC (((((((....)))))))
Tm [1]: 65.8 °C | folding enthalpy [2]: -62.8 kcal/mol

GTTGGAGGAAACTCCGAC ((.((((....)))).))
Tm [1]: 52.8 °C | folding enthalpy [2]: -40.7 kcal/mol

GTTGGAGGAAACTCTAAC (((.(((....))).)))
Tm [1]: 39.9 °C | folding enthalpy [2]: -27.1 kcal/mol

GTTGGCGAAAGCCAGAAC ((((((....)))..)))
Tm [1]: 35.1 °C | folding enthalpy [2]: -8.8 kcal/mol

GTTGGCGAAAGCCCAAC ((((((....))).)))
Tm [1]: 50.7 °C | folding enthalpy [2]: -16.3 kcal/mol

GTTGGCGGAAACGTCAAC ((((.((....)).))))
Tm [1]: 56.8 °C | folding enthalpy [2]: -36.7 kcal/mol

GTTGGGCGAAAGCCGAAC (((.(((....))).)))
Tm [1]: 53.2 °C | folding enthalpy [2]: -19.5 kcal/mol

GTTGGGGAAACCCAAC ((((((....))))))
Tm [1]: 60 °C | folding enthalpy [2]: -36.8 kcal/mol

GTTGGGGGAAACCCCAGC (.(((((....))))).)
Tm [1]: 49.8 °C | folding enthalpy [2]: -17.3 kcal/mol

GTTGGTGGAAACATCAGC (.((.((....)).)).)
Tm [1]: 31.4 °C | folding enthalpy [2]: -18.8 kcal/mol

GTTGTACGAAAGTATAAC (((.(((....))).)))
Tm [1]: 47.6 °C | folding enthalpy [2]: -26.9 kcal/mol

GTTGTAGGAAACTACAGC (.(((((....))))).)
Tm [1]: 42 °C | folding enthalpy [2]: -25.8 kcal/mol

GTTGTCCGAAAGGAAAC (((.(((....))))))
Tm [1]: 37.8 °C | folding enthalpy [2]: -20.4 kcal/mol

GTTGTCGAAAGACAAAC ((((((....))).)))
Tm [1]: 48.9 °C | folding enthalpy [2]: -14.2 kcal/mol

GTTGTCGAAAGACCGAAC ((((((....)))..)))
Tm [1]: 28.8 °C | folding enthalpy [2]: -11.3 kcal/mol

GTTGTCGAAAGACGAAAC ((((((....)))..)))
Tm [1]: 29.1 °C | folding enthalpy [2]: -9.08 kcal/mol

GTTGTCGAAAGACTCAAC ((((((....)))..)))
Tm [1]: 27.7 °C | folding enthalpy [2]: -11.7 kcal/mol

GTTGTCGGAAACGATGAC ((..(((....)))..))
Tm [1]: 40.4 °C | folding enthalpy [2]: -16 kcal/mol

GTTGTGCCGAAAGGCAAC (((..(((....))))))
Tm [1]: 53 °C | folding enthalpy [2]: -19.6 kcal/mol

GTTGTGGCGAAAGCCAAC (((..(((....))))))
Tm [1]: 53.7 °C | folding enthalpy [2]: -18.3 kcal/mol

GTTGTGGGAAACCACAAC (((((((....)))))))
Tm [1]: 63.1 °C | folding enthalpy [2]: -46 kcal/mol

GTTGTGGGAAACCACGAC ((.((((....)))).))
Tm [1]: 52.7 °C | folding enthalpy [2]: -30.8 kcal/mol

GTTGTGGGAAACCGTAAC (((..((....))..)))
Tm [1]: 29.2 °C | folding enthalpy [2]: -13 kcal/mol
